Shown are actives, neighbours in structure and some others; about 1.6% of the full set was active somewhere.
dFosB act-1: activators of delta FosB homodimer, primary screen, biochemical, fluorescence polarization, TAMRA-CDK5 oligo, single point; Protein FosB (Mus musculus), P13346; purified delta FosB; percent of positive-control signal above neutral wells; activation, % at 25 µM; 340,000 tested, 0.99% active; AID 493131, 2011;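 active means mean activation above about 17%, with every replicate also reaching it, limit read from the data, passing the limit was not always enough; inconclusive means only one of the two conditions met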
SR-BI HDL uptake: inhibitors of SR-BI mediated HDL lipid uptake, primary screen, ldlA[mSR-BI] cells, fluorescence, single point | Scavenger receptor class B member 1 (Mus musculus), Q61009 | ldlA[mSR-BI] CHO cells, DiI-HDL uptake fluorescence, 3 h | inhibition, % at 12.5 µM | 320,000 tested, 0.96% active;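 active means mean replicate inhibition of at least 70% and a set share of replicates each scoring 70 or more; inconclusive means meets just one of the two criteria; inactive means fails both criteria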;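 further: 0% = median of neutral control wells and 100% = median of positive control wells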
Target sequence (Q61009 whole entry, looked up): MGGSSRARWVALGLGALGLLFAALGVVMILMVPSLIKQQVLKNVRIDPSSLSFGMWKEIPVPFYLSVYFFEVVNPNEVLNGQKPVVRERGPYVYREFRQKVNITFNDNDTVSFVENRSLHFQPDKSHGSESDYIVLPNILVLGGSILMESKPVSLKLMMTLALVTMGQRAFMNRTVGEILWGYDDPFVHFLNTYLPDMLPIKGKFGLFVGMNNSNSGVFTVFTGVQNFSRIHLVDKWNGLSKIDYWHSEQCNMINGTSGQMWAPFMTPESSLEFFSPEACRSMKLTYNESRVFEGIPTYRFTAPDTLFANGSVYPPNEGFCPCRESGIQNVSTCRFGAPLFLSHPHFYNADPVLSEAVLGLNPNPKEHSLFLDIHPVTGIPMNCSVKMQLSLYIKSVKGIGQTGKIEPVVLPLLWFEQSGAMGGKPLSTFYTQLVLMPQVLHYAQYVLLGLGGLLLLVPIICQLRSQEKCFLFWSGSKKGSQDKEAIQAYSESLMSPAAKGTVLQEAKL
S100A4 MyoIIA: inhibitors of S100A4-myosin IIA peptide binding, primary screen, biochemical, fluorescence polarization, TAMRA-MyoIIA peptide | 360,000 tested, 0.14% active | Protein S100-A4 (Homo sapiens), P26447 | inhibition, % at 10.7 µM | AID 652163, 2013;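 active means mean inhibition of at least 70% across replicates, with every replicate also reaching that level; inconclusive means mean inhibition reaches 70% but some replicates fall short; inactive means mean inhibition below 70%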
Target sequence (P26447 whole entry, looked up): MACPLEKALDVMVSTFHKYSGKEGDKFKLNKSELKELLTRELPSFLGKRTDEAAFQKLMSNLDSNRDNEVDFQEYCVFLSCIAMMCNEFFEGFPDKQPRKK
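incubation = readout 5 min after mixing, signal stable up to 60 min | system = S100A4 monomer protein | buffer or medium = HEPES pH 7.2 with CaCl2, KCl, NaCl, DTT, Triton | benchmarks = neutral control DMSO, positive control TFP | also added = fluorescent myosin IIA peptide, 5 nM | compound dosing = one concentration per compound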
SR-BI uptake up: activators of SR-BI mediated DiI-HDL uptake, primary screen, ldlA[mSR-BI] CHO cells, DiI fluorescence; 3 h; 100 = double the neutral-control signal; 320,000 tested, 0.096% active; activation, % at 12.5 µM;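 active means mean replicate activation of at least 60% and every replicate at or above 60%; inconclusive means mean or all-replicate condition met, but not both; inactive means mean below 60% and not all replicates reaching 60%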;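 further: 0% = median plate neutral-control signal and 100% = twice that signal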
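Assay system: LDL receptor-deficient CHO ldlA cells overexpressing murine SR-BI / Medium: BSA-supplemented, HEPES-buffered Ham's F12, pH 7.4 / Probe or stimulus: DiI-labelled HDL at 10 µg/mL final / Timing: compound with DiI-HDL co-incubation, 3 h at 37 °C / Technique: bottom-read cell fluorescence after medium removal, ex 550/em 595 nm / Measure: HDL uptake via cellular fluorescence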
RAD54 inh: inhibitors of human RAD54 branch migration, primary screen, biochemical, fluorescence, single point. DNA repair and recombination protein RAD54-like (Homo sapiens), Q92698. RAD54 Holliday junction branch migration, FAM/BHQ fluorescence. inhibition, % at 10.4 µM. 360,000 tested, 0.14% active. AID 602329, 2012;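 active means mean normalized replicate activity at least 40 and at least half of replicates scoring 40 or more; inconclusive means only one of the two criteria met; inactive means mean below 40 and under half of replicates reaching 40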;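 further: 0% = median of neutral control wells and 100% = median of positive control wells; inhibitors cause a drop in the FAM fluorescence signal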
PvdQ inh: P. aeruginosa PvdQ acylase inhibitors, primary screen, biochemical, fluorescence, plate reader and imaging, single point; PvdQ acylase [Pseudomonas aeruginosa LESB58]; purified PvdQ acylase; inhibition, % at 10 µM; 340,000 tested, 0.063% active; AID 488965, 2010; in the data active means inhibition above about 30%, passing the limit was not always enough; inconclusive means no clear call, values can overlap the other calls;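 further: 0% = vehicle neutral wells and 100% = reference inhibitor wells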
dFosB act-2: activators of mouse delta FosB DNA binding, confirmation, biochemical, fluorescence polarization, TAMRA-CDK5 oligo, cherry-picked samples. shares compounds with dFosB act-1. purified delta FosB; normalised: neutral wells 0, positive control 100. activation, % at 24.9 µM. 2,400 tested, under 10 active. AID 588690, 2011;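 active means highest replicate activation at or above 34% and every replicate reaching that threshold; inconclusive means meets only one of the two criteria; inactive means meets neither criterion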;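 further: higher polarization means more probe DNA bound by delta FosB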
* = called active by the depositor; ? = inconclusive; . = not tested or not shown.

SMILES	dFosB act-1	SR-BI HDL uptake	S100A4 MyoIIA	SR-BI uptake up	RAD54 inh	PvdQ inh	dFosB act-2
O=C(C[C@@H]1C=C[C@@H](NC(=O)Nc2ccc3c(c2)OCO3)[C@@H](CO)O1)NCc1ccc(Cl)cc1	.	.	11	.	-3	.	.
Cn1c(CSc2nc3ccccc3s2)nc2ccccc21	-9	17	.	-17	-12	-14	.
O=C(CSc1nc2ccccc2c(=O)n1-c1ccccc1)c1c[nH]c2ccccc12	29*	-21	5	21	.	-8	5
NC(=O)CSc1nc2ccccc2c(=O)n1-c1ccccc1	0	-6	-12	6	0	-4	.
O=C(CCCl)Nc1nnc(SCC(=O)NC2CCCC2)s1	20*	-20	0	20	2	-13	0
CC(=O)Nc1cccc(NC(=O)Nc2cccc(Cl)c2C)c1	22*	-7	8	7	.	2	-1
Cc1cc(C)cc(NC(=O)Cn2nnc(C(=O)NCc3cccs3)c2N)c1	58*	-15	3	15	.	-3	3
CC(C)NC(=O)Nc1cccc2c1O[C@@H](CN(C)C(=O)NC(C)C)[C@@H](C)CN([C@@H](C)CO)C2=O	.	.	6	.	12	.	.
O=S(=O)(c1cccs1)N1CN(Cc2ccccc2)c2nc3ccccc3nc21	3	3	.	-3	.	4	.
COc1ccc(NC(=O)c2c[nH]c(=O)n(-c3ccc(C)c(C)c3)c2=O)cc1OC	-20	-22	14	22	6	-5	.
c1cc2c3c(cccc3c1)NC1(CCC3(CC1)Nc1cccc4cccc(c14)N3)N2	-19	-23	-1	23	6	-6	.
Cc1nnc(NC(=O)c2cccc(F)c2)s1	-6	-5	.	5	3	-8	.
O=C(CNC(=O)c1cccc(N2C(=O)c3ccccc3C2=O)c1)Nc1ccc(F)c(F)c1	33*	-7	1	7	3	-18	1
Cc1ccc(-c2cc(C(=O)N/N=C/c3ccc(Cl)cc3)n[nH]2)o1	27*	.	2	.	-4	-5	1
CCOC(=O)c1c(NC(=O)COC(=O)Cn2c(C)nc3ccccc32)sc2c1CCCC2	39*	17	.	-17	3	-10	-9
Cc1ccc(SCc2nc3ccccc3n2CC(=O)Nc2c(C)cccc2C)cc1	32*	19	.	-19	-2	-7	0
Cc1cc2nc(-c3ccccc3O)[nH]c2cc1C	11	30	19	-30	-1	-8	.
COc1ccc(Cl)cc1NC(=O)c1nnn(CC(=O)Nc2ccc(OC)c(OC)c2)c1N	94*	5	-2	-5	-1	-13	2
C=CCN(c1ccccc1)S(=O)(=O)c1cccc(C(=O)Nc2ccncc2)c1	-9	22	4	-22	1	-13	.
C[C@@H]1CN([C@H](C)CO)C(=O)c2cc(NS(=O)(=O)c3cccs3)ccc2O[C@@H](C)CCCCO[C@@H]1CN(C)S(=O)(=O)c1ccc(F)cc1	.	.	-16	.	4	.	.
CC(=O)c1ccc(-c2c(C)cc3oc(=O)cc(-c4ccccc4)c3c2C)cc1	-22	56	2	-56	0	-11	.
COc1ccc(Cl)cc1NC(=O)c1nnn(CC(=O)Nc2ccc3c(c2)OCO3)c1N	21*	9	-2	-9	15	7	-2
S=c1[nH]nc(-c2cc(-c3ccccc3)n[nH]2)n1/N=C/C=C/c1ccccc1	41*	2	2	-2	1	15	0
CCOc1ccc(CNC(=O)Cn2nc(C)c3c(C)n(-c4ccc(C)cc4)nc3c2=O)cc1	59*	11	-1	-11	12	-9	6
O=C(CSc1nc(-c2cccs2)nc2ccccc12)NC1CCS(=O)(=O)C1 (stereo unspecified)	34*	-1	1	1	-4	-12	-3
SMILES	dFosB act-1	SR-BI HDL uptake	S100A4 MyoIIA	SR-BI uptake up	RAD54 inh	PvdQ inh	dFosB act-2
CC(C)NC(=O)N(C)C[C@H]1Oc2ncc(C#Cc3ccncc3)cc2C(=O)N([C@H](C)CO)C[C@@H]1C	.	.	2	.	1	.	.
COc1cccc(NC(=O)Cn2nnc(C(=O)Nc3cc(Cl)ccc3OC)c2N)c1	38*	15	-19	-15	-5	-15	4
CCOc1ccc(-n2c(SCC(=O)N3CCc4ccccc43)nnc2-c2c[nH]c3ccccc23)cc1	27*	-46	4	46	11	1	4
CN1CCCCN2[C@@H](CO)[C@H](c3ccc(C#CC4(O)CCCC4)cc3)[C@@H]2C1	.	.	-10	.	-2	.	.
COC(=O)c1cccc(NC(=S)Nc2ccccc2Cl)c1	-5	29	2	-29	-1	-11	.
CCOc1ccc(NC(=O)C2CCCN(S(=O)(=O)c3ccc4[nH]c(=O)ccc4c3)C2)cc1 (stereo unspecified)	15	-3	1	3	5	-13	.
CN(C)C(=O)C[C@@H]1CC[C@@H]2[C@H](COc3ccc(NC(=O)C4CCC4)cc3C(=O)N2C)O1	.	.	20	.	.	.	.
COc1cc2c(cc1OC)-c1cc(Nc3cccc(C)c3)nc(=O)n1CC2	30*	13	3	-13	26	-24	1
O=C(Nc1cccc(NC(=O)c2ccccc2Cl)c1)c1cccs1	-2	45	5	-45	5	4	.
COc1ccc(C=NNC(=O)c2ccccc2NS(=O)(=O)c2cccs2)cc1O	-8	1	3	-1	-2	-9	.
O=c1[nH]c(SCc2nc3c(cnn3-c3ccccc3)c(=O)[nH]2)nc2ccccc12	44*	16	.	-16	-8	-15	4
COc1cccc(C(=O)Nc2cccc(-c3ccc(N4CCOCC4)nn3)c2)c1	-14	48	-6	-48	.	-16	.
CCCCNC(=O)Cn1c(=O)oc2cc(S(=O)(=O)N3CC(C)CC(C)C3)ccc21 (stereo unspecified)	8	1	-2	-1	-2	-1	.
CN(C)CC(=O)N[C@@H]1C=C[C@H](CC(=O)O)O[C@H]1CO	.	.	-5	.	.	.	.

Screens: PubChem, Broad Institute
